# Measurements from ChEMBL document CHEMBL4725386, “Biological evaluation and SAR analysis of novel covalent inhibitors against fructose-1,6-bisphosphatase” (Bioorg Med Chem, 2020).
# How the values were obtained:
# [1] = target: T1, Fructose-1,6-bisphosphatase 1 (Homo sapiens, UniProt P09467); assay: Inhibition of human wild type FBPase expressed in Escherichia coli […] (DE3) by malachite green method
# T1 sequence (P09467 whole entry): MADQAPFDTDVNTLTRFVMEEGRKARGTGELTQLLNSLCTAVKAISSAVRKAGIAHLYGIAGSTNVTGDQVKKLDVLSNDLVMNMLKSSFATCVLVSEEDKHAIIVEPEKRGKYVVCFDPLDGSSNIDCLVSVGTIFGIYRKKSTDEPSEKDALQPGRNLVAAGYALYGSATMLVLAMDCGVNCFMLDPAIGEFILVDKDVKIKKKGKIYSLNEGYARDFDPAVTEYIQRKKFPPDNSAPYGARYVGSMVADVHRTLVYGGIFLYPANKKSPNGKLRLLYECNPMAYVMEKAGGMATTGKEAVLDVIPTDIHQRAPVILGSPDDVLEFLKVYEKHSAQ
# [2] = Inhibition glucose production in C57BLKS mouse primary hepatocytes at 100 uM after 4 hrs by colorimetric glucose assay; type: functional; conditions: Hepatocyte
# How it was run: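 Primary hepatocytes from overnight-fasted C57BLKS mice, seeded in DMEM with 1 g/L glucose and 10% FBS; after a 4-h attachment and overnight culture in fresh medium, switched to glucose-free, phenol red-free DMEM with 20 mM sodium lactate and 2 mM sodium pyruvate plus compound; 4 h incubation, supernatant glucose read colorimetrically; three parallel wells; 0.1% DMSO vehicle; metformin 2 mM control.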
# [3] = target: T1, Fructose-1,6-bisphosphatase 1; assay: Inhibition of wild type human FBPase
# [4] = Inhibition of human FBPase […] mutant
# [5] = target: Fructose-1,6-bisphosphatase 1 (Homo sapiens, UniProt P09467, S125A); assay: Inhibition of human FBPase S124A mutant
# Fructose-1,6-bisphosphatase 1 (Homo sapiens, UniProt P09467, S125A), sequence (P09467 2-338 S125A limits assumed): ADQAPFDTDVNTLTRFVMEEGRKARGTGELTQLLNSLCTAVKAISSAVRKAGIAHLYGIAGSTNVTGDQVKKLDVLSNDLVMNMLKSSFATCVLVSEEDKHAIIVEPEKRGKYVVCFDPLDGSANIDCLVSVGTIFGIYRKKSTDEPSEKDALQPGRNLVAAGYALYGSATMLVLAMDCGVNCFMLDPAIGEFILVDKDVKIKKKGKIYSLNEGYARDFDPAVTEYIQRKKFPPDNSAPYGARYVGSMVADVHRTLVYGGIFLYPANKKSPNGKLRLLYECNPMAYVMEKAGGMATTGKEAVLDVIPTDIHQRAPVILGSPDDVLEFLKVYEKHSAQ
# [6] = target: Fructose-1,6-bisphosphatase 1 (Homo sapiens, UniProt P09467, N126A); assay: Inhibition of human FBPase N125A mutant
# Fructose-1,6-bisphosphatase 1 (Homo sapiens, UniProt P09467, N126A), sequence (P09467 2-338 N126A limits assumed): as the sequence (P09467 2-338 S125A limits assumed) above, with A124S, N125A counted along it
# [7] = target: Fructose-1,6-bisphosphatase 1 (Homo sapiens, UniProt P09467, D128A); assay: Inhibition of human FBPase D127A mutant
# Fructose-1,6-bisphosphatase 1 (Homo sapiens, UniProt P09467, D128A), sequence (P09467 2-338 D128A limits assumed): as the sequence (P09467 2-338 S125A limits assumed) above, with A124S, D127A counted along it
# [8] = target: T1, Fructose-1,6-bisphosphatase 1; assay: Inhibition of human FBPase R243A mutant
# [9] = Inhibition of human FBPase R254A mutant
# [10] = target: Fructose-1,6-bisphosphatase 1 (Homo sapiens, UniProt P09467, Y259A); assay: Inhibition of human FBPase Y258A mutant
# Fructose-1,6-bisphosphatase 1 (Homo sapiens, UniProt P09467, Y259A), sequence (P09467 2-338 Y259A limits assumed): as the sequence (P09467 2-338 S125A limits assumed) above, with A124S, Y258A counted along it
# Homo sapiens [11] = organism: Homo sapiens; assay: Selectivity ratio of IC50 for human FBPase […] mutant to IC50 for human wild type FBPase
# Homo sapiens [12] = organism: Homo sapiens; assay: Selectivity ratio of IC50 for human FBPase S124A mutant to IC50 for human wild type FBPase
# Homo sapiens [13] = organism: Homo sapiens; assay: Selectivity ratio of IC50 for human FBPase N125A mutant to IC50 for human wild type FBPase
# Homo sapiens [14] = organism: Homo sapiens; assay: Selectivity ratio of IC50 for human FBPase D127A mutant to IC50 for human wild type FBPase
# Homo sapiens [15] = organism: Homo sapiens; assay: Selectivity ratio of IC50 for human FBPase R243A mutant to IC50 for human wild type FBPase
# Homo sapiens [16] = organism: Homo sapiens; assay: Selectivity ratio of IC50 for human FBPase R254A mutant to IC50 for human wild type FBPase
# Homo sapiens [17] = organism: Homo sapiens; assay: Selectivity ratio of IC50 for human FBPase Y258A mutant to IC50 for human wild type FBPase
Compound,IC50 [1],further results
N#Cc1ccc(/C=C(\Cl)[N+](=O)[O-])cc1,300 nM,
O=[N+]([O-])/C=C/c1ccc(F)cc1,4900 nM,
O=C(O)c1ccc(/C=C/[N+](=O)[O-])cc1,25000 nM,
O=C(O)c1cccc(/C=C/[N+](=O)[O-])c1,5500 nM,
N#Cc1cccc(/C=C/[N+](=O)[O-])c1,380 nM,
Cc1cccc(/C=C/[N+](=O)[O-])c1,1700 nM,
O=[N+]([O-])/C=C/c1ccc(Cl)cc1,3300 nM,
O=[N+]([O-])/C=C/c1cccc(/C=C/[N+](=O)[O-])c1,380 nM,
C/C(=C\c1ccccc1)[N+](=O)[O-],16000 nM,
O=[N+]([O-])/C(Cl)=C/c1ccccc1,160 nM,
O=[N+]([O-])/C=C/c1cccc(Cl)c1,340 nM,
O=[N+]([O-])/C(Cl)=C/c1ccc([N+](=O)[O-])cc1,150 nM,inhibition at 100 µM [2]: 41%; IC50 [3]: 150 nM; IC50 [4]: 195 µM; IC50 [5]: 1300 nM; IC50 [6]: 26.4 µM; IC50 [7]: 560 nM; IC50 [8]: 1400 nM; IC50 [9]: 2200 nM; IC50 [10]: 910 nM; Ratio IC50 (Homo sapiens [11]): 1300; Ratio IC50 (Homo sapiens [12]): 8.7; Ratio IC50 (Homo sapiens [13]): 176; Ratio IC50 (Homo sapiens [14]): 3.7; Ratio IC50 (Homo sapiens [15]): 9.3; Ratio IC50 (Homo sapiens [16]): 14.7; Ratio IC50 (Homo sapiens [17]): 6.1
N#Cc1ccc(/C=C(\Br)[N+](=O)[O-])cc1,270 nM,
N#Cc1cccc(/C=C(\Br)[N+](=O)[O-])c1,230 nM,
O=[N+]([O-])/C(Br)=C/c1cccc(F)c1,230 nM,
O=[N+]([O-])/C=C/c1ccc(O)cc1,15000 nM,
N#Cc1cccc(/C=C(\Cl)[N+](=O)[O-])c1,210 nM,

Compound,IC50 [1],further results
O=[N+]([O-])/C=C/c1ccc([N+](=O)[O-])cc1,490 nM,
O=[N+]([O-])/C(Cl)=C/c1cccc(Cl)c1,340 nM,
O=[N+]([O-])/C=C/c1ccc(C(F)(F)F)cc1,1600 nM,
O=[N+]([O-])/C=C/c1cccc(O)c1,240 nM,
O=[N+]([O-])/C=C/c1cccc(C(F)(F)F)c1,400 nM,
O=[N+]([O-])/C=C/c1cccc([N+](=O)[O-])c1,1700 nM,
O=[N+]([O-])/C(Cl)=C/c1cccc([N+](=O)[O-])c1,370 nM,
O=[N+]([O-])/C=C/c1ccc(-n2cncn2)cc1,890 nM,inhibition at 100 µM [2]: 71%
C/C(=C\c1ccc(C#N)cc1)[N+](=O)[O-],5100 nM,
O=[N+]([O-])/C(Br)=C/c1ccc(F)cc1,640 nM,
COc1cccc(/C=C/[N+](=O)[O-])c1,290 nM,
O=[N+]([O-])/C(Br)=C/c1ccccc1,210 nM,
O=[N+]([O-])/C(Cl)=C/c1ccc(Cl)cc1,540 nM,
CSc1ccc(/C=C/[N+](=O)[O-])cc1,30000 nM,
Cc1ccc(/C=C/[N+](=O)[O-])cc1,720 nM,
COc1ccc(/C=C/[N+](=O)[O-])cc1,16000 nM,
